Assay results: ChEMBL document CHEMBL1156776, “Hybrid inhibitors of phosphatidylinositol 3-kinase (PI3K) and the mammalian target of rapamycin (mTOR): design, synthesis, and superior antitumor activity of novel wortmannin-rapamycin conjugates” (J Med Chem, 2010)
≈ marks a conversion by molar mass, not a printed value. Calls of active or inactive are those of the source. No cut-off for these calls is given here.

Assays:
[1] = Stability in rat plasma assessed as compound remaining after 90 mins relative to basal level; type: ADME, cell-free; settings: read-out: Stability
Method in brief: (§1)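 Compound was incubated in heparinized plasma at 37 °C for 2 h. Samples taken at various time points were quenched with acetonitrile, dried under nitrogen and reconstituted in methanol/water 20:80. Intact compound was quantified by LC/MS.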

U-87MG ATCC [2] = test: Antitumor activity against human U87MG cells xenografted in nude mouse assessed as tumor growth inhibition at 3 mg/kg, iv once weekly; type: functional, organism-based; set-up: dose 3 mg/kg
Method in brief: (§2)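 U87MG glioma xenografts in nude mice were staged and randomized (n = 10). Dosing was iv once weekly in D5W (days 0, 6 or days 0, 6, 13), with vehicle controls. Tumor volume was measured twice weekly.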

[3] = Inhibition of PI3K
[4] = Stability in rat plasma assessed as compound remaining after 15 mins relative to basal level; type: ADME, cell-free; settings: read-out: Stability; method in brief: as §1
U-87MG ATCC [5] = test: Antitumor activity against human U87MG cells xenografted in nude mouse assessed as inhibition of AKT T308 phosphorylation at 15 mg/kg, iv administered as single dose measured after 2 hrs; type: functional, organism-based; set-up: dose 15 mg/kg
Method in brief: (§3)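 Nude mice bearing U87MG tumors got a single iv dose. Tumors were excised 2 h later and analysed by Western blot for phosphoproteins (AKT S473, T308) against vehicle-treated controls.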

[6] = Stability in mouse plasma assessed as compound remaining after 15 mins relative to basal level; type: ADME, cell-free; settings: read-out: Stability; method in brief: as §1
[7] = molecular target: Serine/threonine-protein kinase mTOR (Homo sapiens) (UniProt P42345); test: Inhibition of mTOR
[8] = Stability in rat plasma assessed as compound remaining after 60 mins relative to basal level; type: ADME, cell-free; settings: read-out: Stability; method in brief: as §1
U-87MG ATCC [9] = test: Antitumor activity against human U87MG cells xenografted in nude mouse assessed as inhibition of AKT S473 phosphorylation at 15 mg/kg, iv administered as single dose measured after 2 hrs; type: functional, organism-based; set-up: dose 15 mg/kg; method in brief: as §3
Homo sapiens [10] = species on record: Homo sapiens; test: Stability in human plasma assessed as compound remaining after 5 mins relative to basal level
Homo sapiens [11] = species on record: Homo sapiens; test: Stability in human plasma assessed as compound remaining after 90 mins relative to basal level
Homo sapiens [12] = species on record: Homo sapiens; test: Stability in human plasma assessed as compound remaining after 60 mins relative to basal level
[13] = Stability in nude mouse whole blood assessed as release of (4S,4aR,6aS,7S,9aR,E)-1-(((3-(dimethylamino)propyl)(methyl)amino)methylene)-7,11-dihydroxy-4-(methoxymethyl)-4a-methyl-2,10-dioxo-1,2,4,4a,5,6,6a,7,8,9,9a,10-dodecahydroindeno[4,5-h]isochromen-5-yl hydrogen carbonate; type: ADME, tissue-based
Method in brief: (§4)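 Compound was incubated in nude mouse plasma or whole blood at 37 °C for 2 h, with heparin or sodium fluoride/EDTA as anticoagulant. Time-point samples were quenched with acetonitrile, dried, reconstituted and analysed by LC/MS for parent and hydrolysis products.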

U-87MG ATCC [14] = test: Antitumor activity against human U87MG cells xenografted in nude mouse assessed as tumor growth inhibition administered iv once weekly; type: functional; method in brief: as §2
[15] = Stability in rat plasma assessed as compound remaining after 120 mins relative to basal level; type: ADME, cell-free; settings: read-out: Stability; method in brief: as §1
[16] = Stability in nude mouse liver microsomes assessed as compound remaining after 30 mins; type: ADME, Microsome; settings: read-out: Stability
Method in brief: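 Female nude mouse liver microsomes were incubated with compound for 30 min at 37 °C, with NADPH dependence examined. Remaining parent and hydrolysis products were measured.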

[17] = Stability in mouse plasma assessed as compound remaining after 90 mins relative to basal level; type: ADME, cell-free; settings: read-out: Stability; method in brief: as §1
[18] = Solubility in water; type: physicochemical
A498 = test: Antitumor activity against human A498 cells xenografted in nude mouse assessed as tumor growth inhibition at 30 mg/kg, iv once weekly
Homo sapiens [19] = species on record: Homo sapiens; test: Stability in human plasma assessed as compound remaining after 15 mins relative to basal level
[20] = Stability in mouse plasma assessed as compound remaining after 5 mins relative to basal level; type: ADME, cell-free; settings: read-out: Stability; method in brief: as §1
[21] = Stability in rat plasma assessed as compound remaining after 30 mins relative to basal level; type: ADME, cell-free; settings: read-out: Stability; method in brief: as §1
U-87MG ATCC [22] = test: Antitumor activity against human U87MG cells xenografted in nude mouse assessed as tumor growth inhibition at 5 mg/kg, iv once weekly; type: functional, organism-based; set-up: dose 5 mg/kg; method in brief: as §2
[23] = Stability in mouse plasma assessed as compound remaining after 30 mins relative to basal level; type: ADME, cell-free; settings: read-out: Stability; method in brief: as §1
Homo sapiens [24] = species on record: Homo sapiens; test: Stability in human plasma assessed as compound remaining after 120 mins relative to basal level
HT-29 = test: Antitumor activity against human HT-29 cells xenografted in nude mouse assessed as tumor growth inhibition at 15 mg/kg, iv once weekly; type: functional, organism-based; set-up: dose 15 mg/kg
Method in brief: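 Nude mice bearing HT29 colon xenografts were randomized into groups (n = 10) and dosed iv once weekly. Agents were in 5% dextrose in water, or in 4% ethanol/5% polysorbate 80/5% PEG400 for the rapamycin-type agent. Tumor growth was monitored against vehicle.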

[25] = Stability in mouse plasma assessed as compound remaining after 120 mins relative to basal level; type: ADME, cell-free; settings: read-out: Stability; method in brief: as §1
[26] = Stability in nude mouse whole blood assessed as 8-((4S,4aR,6aS,7S,9aR,E)-5-(carboxyoxy)-1-(((3-(dimethylamino)propyl)(methyl)amino)methylene)-11-hydroxy-4-(methoxymethyl)-4a-methyl-2,10-dioxo-1,2,4,4a,5,6,6a,7,8,9,9a,10-dodecahydroindeno[4,5-h]isochromen-7-yloxy)-8-oxooctanoic acid formation; type: ADME, tissue-based; method in brief: as §4
Homo sapiens [27] = species on record: Homo sapiens; test: Stability in human plasma assessed as compound remaining after 30 mins relative to basal level
[28] = Stability in rat plasma assessed as compound remaining after 5 mins relative to basal level; type: ADME, cell-free; settings: read-out: Stability; method in brief: as §1
[29] = Stability in nude mouse whole blood assessed as rapamycin formation; type: ADME, tissue-based; method in brief: as §4
[30] = Stability in mouse plasma assessed as compound remaining after 60 mins relative to basal level; type: ADME, cell-free; settings: read-out: Stability; method in brief: as §1
[31] = Stability in human liver microsomes assessed as compound remaining after 30 mins; type: ADME, Microsome; settings: read-out: Stability
Method in brief: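 Compound (10 μM) was incubated with human liver microsomes (1 mg/mL) at 37 °C for 30 min, alongside buffer (pH 7.4) and boiled-microsome controls. NADPH dependence was examined. Reactions were quenched with 3 volumes of cold acetonitrile.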

U-87MG ATCC [32] = test: Antitumor activity against human U87MG cells xenografted in nude mouse assessed as inhibition of S6K phosphorylation at 15 mg/kg, iv administered as single dose measured after 2 hrs; type: functional, organism-based; set-up: dose 15 mg/kg
Plasma = test: Stability in mouse plasma in presence of esterase inhibitor sodium fluoride; type: ADME, cell-free; method in brief: as §4

COC[C@H]1OC(=O)/C(=C\N(C)CCCN(C)C)C2=C(O)C(=O)C3=C([C@H](OC(C)=O)C[C@]4(C)[C@@H](OC(=O)CCCCCCC(=O)O[C@@H]5CC[C@@H](C[C@@H](C)[C@@H]6CC(=O)[C@H](C)/C=C(\C)[C@@H](O)[C@@H](OC)C(=O)[C@H](C)C[C@H](C)/C=C/C=C/C=C(\C)[C@@H](OC)C[C@@H]7CC[C@@H](C)[C@@](O)(O7)C(=O)C(=O)N7CCCC[C@H]7C(=O)O6)C[C@H]5OC)CC[C@@H]34)[C@]21C
remaining at 1.5 h [1]: 53%
Activity (U-87MG ATCC [2]): Active
inhibition [3]: inactive
remaining at 0.25 h [4]: 80%
Activity (U-87MG ATCC [5]): Active
remaining at 0.25 h [6]: 39%
inhibition [7]: inactive
remaining at 1 h [8]: 64%
Activity (U-87MG ATCC [9]): Active
remaining at 5 min (Homo sapiens [10]): 86%
remaining at 1.5 h (Homo sapiens [11]): 82%
remaining at 1 h (Homo sapiens [12]): 83%
Stability [13]: Stable
Activity (U-87MG ATCC [14]): Dose-dependent effect
remaining at 2 h [15]: 46%
remaining at 0.5 h [16]: ≥ 50%
remaining at 1.5 h [17]: 10%
solubility ([18]; buffer): Soluble
solubility ([18]; water, read-out: solubility): 0.46 mg/mL (≈ 288 µM)
Activity (A498): Active
remaining at 0.25 h (Homo sapiens [19]): 93%
remaining at 5 min [20]: 53%
remaining at 0.5 h [21]: 71%
Activity (U-87MG ATCC [22]): Active
remaining at 0.5 h [23]: 18%
remaining at 2 h (Homo sapiens [24]): 83%
Activity (HT-29): Active
remaining at 2 h [25]: 8%
Stability [26]: Unstable
remaining at 0.5 h (Homo sapiens [27]): 91%
remaining at 5 min [28]: 91%
Stability [29]: Unstable
remaining at 1 h [30]: 13%
remaining at 0.5 h [31]: ≥ 50%
Activity (U-87MG ATCC [32]): Active
Stability (Plasma): Stable
